The values that follow come from ChEMBL document CHEMBL4834405, “Structure-Based Design of High-Affinity Macrocyclic FKBP51 Inhibitors” (J Med Chem, 2021).

The target in experiment [1] is Peptidyl-prolyl cis-trans isomerase FKBP1A (Homo sapiens, UniProt P62942). Description: Displacement of fluorescent tracer 5-(3-(4-((1S,5S,6S)-10-(3,5-dichlorophenylsulfonyl)-2-oxo-3-(pyridin-3-ylmethyl)-3,10-diazabicyclo[4.3.1]decan-5-yl)-1H-1,2,3-triazol-1-yl)propylcarbamoyl)-2-(6-(dimethylamino)-3-(dimethyliminio)-3H-xanthen-9-yl)benzoate from recombinant full length C-terminal FLAG-tagged FKBP12 (unknown origin) expressed in Escherichia coli BL21 ([…]) cells incubated for 30 mins by fluorescence polarisation competition binding assay. The essentials:
(§1)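 Competitive FP in 150 mM NaCl, 20 mM HEPES pH 8.0, 0.002% Triton X-100. Ligand 1:1 serially diluted in DMSO and premixed with fluorescent tracer, tracer working solution 11.9 nM (FKBP12.6, 51FK1, 52FK1) or 5.95 nM (FKBP12) before final 10-fold dilution into protein. 30 min at room temperature, read at ex/em 535/590 nm. Weighted SD from at least two independent runs.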

The target in experiment [2] is Peptidyl-prolyl cis-trans isomerase FKBP1B (Homo sapiens, UniProt P68106). Description: Displacement of fluorescent tracer 5-(3-(4-((1S,5S,6S)-10-(3,5-dichlorophenylsulfonyl)-2-oxo-3-(pyridin-3-ylmethyl)-3,10-diazabicyclo[4.3.1]decan-5-yl)-1H-1,2,3-triazol-1-yl)propylcarbamoyl)-2-(6-(dimethylamino)-3-(dimethyliminio)-3H-xanthen-9-yl)benzoate from recombinant full length C-terminal FLAG-tagged FKBP12.6 (unknown origin) expressed in Escherichia coli BL21 (DE3) cells incubated for 30 mins by fluorescence polarisation competition assay. The essentials:
as §1
In general terms: In fluorescence polarisation assays a small probe gives low polarisation when free and higher when bound to something large.

Experiment [3] concerns the target T1, Peptidyl-prolyl cis-trans isomerase FKBP5 (Homo sapiens, UniProt Q13451).
T1 sequence (Q13451 whole entry): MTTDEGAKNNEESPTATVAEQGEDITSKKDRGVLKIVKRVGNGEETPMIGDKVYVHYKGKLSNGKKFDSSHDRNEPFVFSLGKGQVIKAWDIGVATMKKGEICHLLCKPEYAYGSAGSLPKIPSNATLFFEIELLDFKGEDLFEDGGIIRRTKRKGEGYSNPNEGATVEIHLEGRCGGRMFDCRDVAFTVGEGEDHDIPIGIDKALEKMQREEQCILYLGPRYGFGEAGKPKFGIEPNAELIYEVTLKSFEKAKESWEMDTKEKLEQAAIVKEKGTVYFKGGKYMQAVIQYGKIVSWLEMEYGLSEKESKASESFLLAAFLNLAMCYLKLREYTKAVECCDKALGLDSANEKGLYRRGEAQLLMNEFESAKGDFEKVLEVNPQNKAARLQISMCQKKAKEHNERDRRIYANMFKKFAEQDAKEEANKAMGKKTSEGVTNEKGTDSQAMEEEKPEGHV
Kind of experiment: Displacement of fluorescent tracer 5-(3-(4-((1S,5S,6S)-10-(3,5-dichlorophenylsulfonyl)-2-oxo-3-(pyridin-3-ylmethyl)-3,10-diazabicyclo[4.3.1]decan-5-yl)-1H-1,2,3-triazol-1-yl)propylcarbamoyl)-2-(6-(dimethylamino)-3-(dimethyliminio)-3H-xanthen-9-yl)benzoate from recombinant full length C-terminal FLAG-tagged FKBP51 (unknown origin) expressed in Escherichia coli BL21 (DE3) cells incubated for 30 mins by fluorescence polarisation competition binding assay.

Experiment [4] has as its target T2, Peptidyl-prolyl cis-trans isomerase FKBP5 (Homo sapiens) (UniProt Q13451).
T2 sequence (whole entry): T1 sequence (Q13451 whole entry)
Description: Binding affinity to FKBP51 FK1 domain (unknown origin) assessed as change in enthalpy by isothermal titration calorimetric analysis. The essentials:
(§2)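 FKBP51 FK1 domain, ITC at 25 °C in 20 mM HEPES pH 8.0, 20 mM NaCl. Standard setup: 10 μM protein in cell with 0.5% DMSO, 100 μM ligand in syringe. Reverse setup for poorly soluble ligand: 10 μM ligand in cell with 5% DMSO, 100 μM protein in syringe. 18 × 2 μL injections, one-site binding fit, triplicates, weighted SD that includes fit errors.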

The target in experiment [5] is T1, Peptidyl-prolyl cis-trans isomerase FKBP5. Kind of experiment: Binding affinity to FKBP51 FK1 domain (unknown origin) assessed as dissociation constant at 25 degreeC by isothermal titration calorimetric analysis. The essentials:
as §2

Experiment [6] is described as follows: (§3) Selectivity ratio of Kd for displacement of fluorescent tracer 5-(3-(4-((1S,5S,6S)-10-(3,5-dichlorophenylsulfonyl)-2-oxo-3-(pyridin-3-ylmethyl)-3,10-diazabicyclo[4.3.1]decan-5-yl)-1H-1,2,3-triazol-1-yl)propylcarbamoyl)-2-(6-(dimethylamino)-3-(dimethyliminio)-3H-xanthen-9-yl)benzoate from recombinant full length C-terminal FLAG-tagged FKBP52 (unknown origin) to Kd for displacement of fluorescent tracer 5-(3-(4-((1S,5S,6S)-10-(3,5-dichlorophenylsulfonyl)-2-oxo-3-(pyridin-3-ylmethyl)-3,10-diazabicyclo[4.3.1]decan-5-yl)-1H-1,2,3-triazol-1-yl)propylcarbamoyl)-2-(6-(dimethylamino)-3-(dimethyliminio)-3H-xanthen-9-yl)benzoate from recombinant full length C-terminal FLAG-tagged FKBP51 (unknown origin).

Experiment [7] concerns the target T2, Peptidyl-prolyl cis-trans isomerase FKBP5 (Homo sapiens). Kind of experiment: Binding affinity to FKBP51 FK1 domain (unknown origin) assessed as gibbs free energy change by isothermal titration calorimetric analysis. The method, boiled down: as §2
Experiment [8] has as its target T3, Peptidyl-prolyl cis-trans isomerase FKBP4 (Homo sapiens, UniProt Q02790).
T3 sequence (Q02790 whole entry): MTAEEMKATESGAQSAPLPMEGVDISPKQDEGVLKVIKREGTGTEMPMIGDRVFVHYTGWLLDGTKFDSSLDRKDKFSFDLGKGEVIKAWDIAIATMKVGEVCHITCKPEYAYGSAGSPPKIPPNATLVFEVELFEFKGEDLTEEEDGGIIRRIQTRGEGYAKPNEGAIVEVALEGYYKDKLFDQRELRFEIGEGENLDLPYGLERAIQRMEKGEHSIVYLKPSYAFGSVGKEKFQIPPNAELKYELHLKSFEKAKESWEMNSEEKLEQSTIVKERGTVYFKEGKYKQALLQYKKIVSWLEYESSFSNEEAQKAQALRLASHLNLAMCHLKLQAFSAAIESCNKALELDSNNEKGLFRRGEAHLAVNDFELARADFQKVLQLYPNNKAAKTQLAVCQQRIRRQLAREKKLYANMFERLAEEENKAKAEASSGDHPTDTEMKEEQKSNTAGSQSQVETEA
Kind of experiment: Displacement of fluorescent tracer 5-(3-(4-((1S,5S,6S)-10-(3,5-dichlorophenylsulfonyl)-2-oxo-3-(pyridin-3-ylmethyl)-3,10-diazabicyclo[4.3.1]decan-5-yl)-1H-1,2,3-triazol-1-yl)propylcarbamoyl)-2-(6-(dimethylamino)-3-(dimethyliminio)-3H-xanthen-9-yl)benzoate from recombinant full length C-terminal FLAG-tagged FKBP52 (unknown origin) expressed in Escherichia coli BL21 (DE3) cells incubated for 30 mins by fluorescence polarisation competition binding assay. The method, boiled down: as §1

The nature of experiment [9]: as §3, with “FJBP12” for “FKBP52 (unknown origin)”.
The nature of experiment [10]: as §3, with “FKBP12.6” for “FKBP52”.

Each structure is given as a SMILES string.

Chain of Peptidyl-prolyl cis-trans isomerase FKBP1A (P62942 whole entry): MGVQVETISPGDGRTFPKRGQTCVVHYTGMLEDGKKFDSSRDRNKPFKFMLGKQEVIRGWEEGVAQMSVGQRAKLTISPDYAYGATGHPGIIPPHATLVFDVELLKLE
Chain of Peptidyl-prolyl cis-trans isomerase FKBP1B (P68106 whole entry): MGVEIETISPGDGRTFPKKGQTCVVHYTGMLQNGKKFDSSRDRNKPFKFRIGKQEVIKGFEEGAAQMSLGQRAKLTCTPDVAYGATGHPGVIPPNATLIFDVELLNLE

For `COc1ccc(CC[C@H]2OC(=O)[C@@H]3CCCCN3C(=O)[C@@H](C3CCCCC3)c3cc(OC)c(OC)c(c3)OC[C@@H](O)[C@H](O)COc3cccc2c3)cc1OC`, the Kd (usually the constant that tells how readily two partners part at equilibrium) in [1] came out at 22 nM; in [2] it was 9 nM; in experiment [3], 5 nM; in experiment [5], 6.9 nM; in experiment [8] it was 513 nM. Further, the deltaH in experiment [4] is -11.3 kcal/mol. Besides, the results for the Selectivity ratio in [6], in experiment [9] and in [10] were 103, 4.4 and 1.8, respectively. The deltaG in [7] was -11.1 kcal/mol.
On to `COc1ccc(CC[C@@H](OC(=O)[C@@H]2CCCCN2C(=O)[C@H](c2cc(OC)c(OC)c(OC)c2)C2CCCCC2)c2cccc(OCC(=O)O)c2)cc1OC`, for which, in [4], the deltaH is -11.2 kcal/mol. Moreover, the Kd in experiment [5] was 9.8 nM. The deltaG in experiment [7] was -10.9 kcal/mol.
Turning to `COc1ccc(CC[C@H]2OC(=O)[C@@H]3CCCCN3C(=O)[C@@H](C3CCCCC3)c3cc(OC)c(c(OC)c3)OCC(O)C(O)COc3cccc2c3)cc1OC` (mixture of isomers), the dissociation constant Kd in [1] amounted to 79 nM; in [2], 85 nM; in experiment [3] it was 12 nM; in experiment [8], 795 nM. For the same molecule, the results for the Selectivity ratio in [6], in [9] and in experiment [10] were 66.2, 6.5 and 7, respectively.
For the molecule `COc1ccc(CC[C@H]2OC(=O)[C@@H]3CCCCN3C(=O)[C@@H](C3CCCCC3)c3cc(OC)c(OC)c(c3)OCCC(=O)CCOc3cccc2c3)cc1OC`, the equilibrium dissociation constant (Kd) was found to be 38 nM in [1], 20 nM in experiment [2], 8 nM in [3] and 1400 nM in [8]. For the same molecule, the values for the Selectivity ratio in experiment [6], in [9] and in experiment [10] were 175, 4.8 and 2.5, respectively.
For the molecule `COc1ccc(CC[C@H]2OC(=O)[C@@H]3CCCCN3C(=O)[C@@H](C3CCCCC3)c3cc(OC)c(OC)c(c3)OC/C=C/COc3cccc2c3)cc1OC`, the Kd in [1] is 212 nM; in [2], 216 nM; in experiment [3] it was 108 nM; in experiment [8], 5390 nM. Moreover, the Selectivity ratio in experiment [6] was 49.9; in experiment [9] it was 1.9; in [10], 2.
In the case of `COc1ccc(CC[C@H]2OC(=O)[C@@H]3CCCCN3C(=O)[C@@H](C3CCCCC3)c3cc(OC)c(OC)c(c3)OCCCOc3cccc2c3)cc1OC`, the Kd was 295 nM in experiment [1], 94 nM in [2], 70 nM in [3] and 13200 nM in experiment [8]. In addition, the Selectivity ratio in experiment [6] is greater than 188; in experiment [9], 4.2; in experiment [10] it was 1.3.
